The source of these data is ChEMBL document CHEMBL2396651, “Improving the biological activity of the antimicrobial peptide anoplin by membrane anchoring through a lipophilic amino acid derivative” (Bioorg Med Chem Lett, 2013).

Converted amounts (≈) assume the structure as drawn. Numbered stars: 1 amine (or outer) side, 2 acyl side, 3 side chain; on linkers, the order of the positions; unused ones are H or OH. Square brackets hold non-standard residues; d marks the D form. Peptide text beside a SMILES is read from it. * marks the point of attachment. X1 = CCCCCCCCC[C@H](N[*:1])C(=O)[*:2]; Decanoyl = CCCCCCCCCC(=O)*

Series [1] is described as follows: Induction of membrane lysis in DOPC large unilamellar vesicles model assessed as release of carboxyfluorescein at 50 ug/mL by fluorescence spectroscopic analysis relative to control. The series is classed as physicochemical.
Series [2] has as its system Escherichia coli. The experiment in a line: Antibacterial activity against Escherichia coli ATCC 8739 assessed as growth inhibition after 24 hrs by broth microdilution method. The series is classed as functional. The note with it: ATCC 8739, 24 h. A general note: Dilution methods test growth across graded concentrations, often in twofold steps.
Series [3] can be described thus: Therapeutic index, ratio of EC50 for hemolysis of sheep erythrocytes to MIC for Staphylococcus aureus ATCC […]. The note with it: read-out: TI. Put shortly:
(§1)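 Computed as the hemolytic EC50 divided by the MIC against the named strain, both in the same mass-per-volume units. Both inputs come from this paper's hemoglobin-leakage and growth-inhibition assays.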

A short description of series [4]: Therapeutic index, ratio of EC50 for hemolysis of sheep erythrocytes to MIC for Escherichia coli ATCC 8739. The note with it: read-out: TI. Put shortly:
as §1

The nature of series [5]: Induction of membrane lysis in DOPC/DOPG large unilamellar vesicles model assessed as release of carboxyfluorescein at 50 ug/mL by fluorescence spectroscopic analysis relative to control. The series is classed as physicochemical.
Series [6] deals with Staphylococcus aureus. As to the kind of experiment: Antibacterial activity against Staphylococcus aureus ATCC […] assessed as growth inhibition after 24 hrs by broth microdilution method. The series is classed as functional.
A short description of series [7]: Hemolytic activity in sheep erythrocytes after 1 hr. The class given is ADME, cell-based. The settings on record: Ovis aries, Erythrocyte. Summed up: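 Red blood cells were exposed to the peptides, and hemoglobin leakage was the read-out.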

A word on the MIC: it is the lowest concentration found to suppress growth. In general, EC50 refers to the concentration giving half of the maximal effect. Low readings indicate greater potency, high ones weaker potency. With `CCCCCCCCCC(=O)NCC(=O)N[C@@H](CC(C)C)C(=O)N[C@@H](CC(C)C)C(=O)N[C@@H](CCCCN)C(=O)N[C@@H](CCCNC(=N)N)C(=O)N[C@H](C(=O)N[C@@H](CCCCN)C(=O)N[C@H](C(=O)N[C@@H](CC(C)C)C(=O)N[C@@H](CC(C)C)C(N)=O)[C@@H](C)O)[C@@H](C)CC` (Decanoyl-GLLKRIKTLL-NH2), the figures for the Activity in series [1] and in series [5] were 62% and 100%, respectively. Further, the MIC in series [2] and in series [6] was 2.5 µg/mL (≈ 1.91 µM) in each case. In addition, the selectivity ratio in series [3] and in series [4] was 2 in each case. This compound showed an EC50 in series [7] of 5 µg/mL (≈ 3.82 µM).

As to H-GLLKRIKTLL-NH2 [ANOPLIN], the Activity came to 41% in series [1] and 35% in series [5]. Also, the MIC in series [2] turned out to be 41 µg/mL; in series [6] it was 20.6 µg/mL. Further, the figures for the selectivity ratio in series [3] and in series [4] were greater than 24.3 and greater than 12.2, respectively. In series [7], the EC50 was greater than 500 µg/mL.

Regarding `CCCCCCCCC[C@H](NC(=O)CN)C(=O)N[C@@H](CC(C)C)C(=O)N[C@@H](CCCCN)C(=O)N[C@@H](CCCNC(=N)N)C(=O)N[C@H](C(=O)N[C@@H](CCCCN)C(=O)N[C@H](C(=O)N[C@@H](CC(C)C)C(=O)N[C@@H](CC(C)C)C(N)=O)[C@@H](C)O)[C@@H](C)CC` (H-G[X1]LKRIKTLL-NH2), the values for the Activity in series [1] and in series [5] were 47% and 48%, respectively. The MIC turned out to be 5.2 µg/mL (≈ 4.25 µM) in series [2] and 2.5 µg/mL (≈ 2.04 µM) in series [6]. Further, the selectivity ratio in series [3] was determined as 43.2; in series [4] it was 10.5. Further, the midpoint of the response in series [7], the EC50, lay at 108 µg/mL (≈ 88.3 µM).

Turning to `CCCCCCCCC[C@H](NC(=O)[C@H](CC(C)C)NC(=O)[C@@H](NC(=O)[C@H](CCCCN)NC(=O)[C@@H](NC(=O)[C@H](CCCNC(=N)N)NC(=O)[C@H](CCCCN)NC(=O)[C@H](CC(C)C)NC(=O)[C@H](CC(C)C)NC(=O)CN)[C@@H](C)CC)[C@@H](C)O)C(N)=O` (H-GLLKRIKTL[X1]-NH2), the Activity in series [1] and in series [5] was 48% throughout. Also, the figures for the MIC in series [2] and in series [6] were 10.3 µg/mL (≈ 8.42 µM) and 2.5 µg/mL (≈ 2.04 µM), respectively. For the same compound, the selectivity ratio in series [3] worked out at 30.8; in series [4] it was 3.7. In series [7], this compound had an EC50 of 77 µg/mL (≈ 62.9 µM).

Take `CCCCCCCCC[C@H](NC(=O)[C@H](CCCNC(=N)N)NC(=O)[C@H](CCCCN)NC(=O)[C@H](CC(C)C)NC(=O)[C@H](CC(C)C)NC(=O)CN)C(=O)N[C@@H](CCCCN)C(=O)N[C@H](C(=O)N[C@@H](CC(C)C)C(=O)N[C@@H](CC(C)C)C(N)=O)[C@@H](C)O` (H-GLLKR[X1]KTLL-NH2): the results for the Activity in series [1] and in series [5] were 45% and 48%, respectively. Besides, the MIC was 10.3 µg/mL (≈ 8.42 µM) in series [2] and 2.5 µg/mL (≈ 2.04 µM) in series [6]. Further, the results for the selectivity ratio in series [3] and in series [4] were 15.6 and 1.9, respectively. In series [7], this compound returned an EC50 of 39 µg/mL (≈ 31.9 µM).
